In ChEMBL document CHEMBL1155137, “Extended-spectrum beta-lactamases of the CTX-M type now in Switzerland” (2007):
≈ marks a conversion by molar mass, not a printed value.

What was measured:
Enterobacter [1] = test: Antimicrobial activity against Enterobacter isolates producing extended-spectrum beta-lactamase assessed as percent resistant isolates by disk diffusion method
Enterobacter [2] = test: Antimicrobial activity against Enterobacter isolates producing extended-spectrum beta-lactamase CTX-M-1 by agar dilution method; type: functional
How it was run: (§1)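 Enterobacterial clinical isolates on Mueller-Hinton agar. Agar dilution with an inoculum of 10⁴ CFU per spot gave MICs of selected β-lactams. β-lactams were tested alone or with a fixed level of clavulanic acid (4 μg/ml) or tazobactam (4 μg/ml).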

Enterobacter [3] = test: Antimicrobial activity against Enterobacter isolates producing extended-spectrum beta-lactamase CTX-M-15 by agar dilution method; type: functional
How it was run: as §1

Enterobacter [4] = test: Antimicrobial activity against Enterobacter isolates producing extended-spectrum beta-lactamase CTX-M-2 by agar dilution method; type: functional
How it was run: as §1

Enterobacter [5] = test: Antimicrobial activity against Enterobacter isolates producing extended-spectrum beta-lactamase CTX-M-9 by agar dilution method; type: functional
How it was run: as §1

Enterobacter [6] = test: Antimicrobial activity against Enterobacter isolates producing extended-spectrum beta-lactamase CTX-M-14 by agar dilution method; type: functional
How it was run: as §1

Enterobacter [7] = test: Antimicrobial activity against Enterobacter isolates producing extended-spectrum beta-lactamase TEM-ES by agar dilution method; type: functional
How it was run: as §1

Enterobacter [8] = test: Antimicrobial activity against Enterobacter isolates producing extended-spectrum beta-lactamase SHV-ES by agar dilution method; type: functional
How it was run: as §1

Structure (SMILES) | MIC (Enterobacter [2]) [µg/mL] | MIC (Enterobacter [3]) [µg/mL] | MIC (Enterobacter [4]) [µg/mL] | MIC (Enterobacter [5]) [µg/mL] | MIC (Enterobacter [6]) [µg/mL] | MIC (Enterobacter [7]) [µg/mL] | MIC (Enterobacter [8]) [µg/mL] | Activity (Enterobacter [1]) [%]
NCC[C@H](O)C(=O)N[C@@H]1C[C@H](N)[C@@H](O[C@H]2O[C@H](CN)[C@@H](O)[C@H](O)[C@H]2O)[C@H](O)[C@H]1O[C@H]1O[C@H](CO)[C@@H](O)[C@H](N)[C@H]1O [AMIKACIN] | – | – | – | – | – | – | – | 2
C[C@H]1[C@H](NC(=O)/C(=N\OC(C)(C)C(=O)O)c2csc(N)n2)C(=O)N1S(=O)(=O)O [AZTREONAM] | 64 (≈ 147 µM) | 2 (≈ 4.59 µM) | 16 (≈ 36.7 µM) | 2 (≈ 4.59 µM) | 2 (≈ 4.59 µM) | 2 (≈ 4.59 µM) | 2 (≈ 4.59 µM) | –
CC(C)(O/N=C(\C(=O)N[C@@H]1C(=O)N2C(C(=O)[O-])=C(C[n+]3ccccc3)CS[C@H]12)c1csc(N)n1)C(=O)O [CEFTAZIDIME] | 4 (≈ 7.32 µM) | 1 (≈ 1.83 µM) | 1 (≈ 1.83 µM) | 1 (≈ 1.83 µM) | 0.5 (≈ 0.915 µM) | 4 (≈ 7.32 µM) | 0.25 (≈ 0.457 µM) | –
O=C(N[C@H](CO)[C@H](O)c1ccc([N+](=O)[O-])cc1)C(Cl)Cl [CHLORAMPHENICOL] | – | – | – | – | – | – | – | 30
O=C(O)c1cn(C2CC2)c2cc(N3CCNCC3)c(F)cc2c1=O [CIPROFLOXACIN] | – | – | – | – | – | – | – | 50
C[C@@H](O)[C@H]1C(=O)N2C(C(=O)O)=C(SCCNC=N)C[C@H]12 [IMIPENEM ANHYDROUS] | 0.25 (≈ 0.835 µM) | 0.25 (≈ 0.835 µM) | 0.25 (≈ 0.835 µM) | 0.25 (≈ 0.835 µM) | 0.25 (≈ 0.835 µM) | 0.25 (≈ 0.835 µM) | 0.25 (≈ 0.835 µM) | –

Now from value to compound, other results behind:

MIC (Enterobacter [2]) [µg/mL] | MIC (Enterobacter [3]) [µg/mL] | MIC (Enterobacter [4]) [µg/mL] | MIC (Enterobacter [5]) [µg/mL] | MIC (Enterobacter [6]) [µg/mL] | MIC (Enterobacter [7]) [µg/mL] | MIC (Enterobacter [8]) [µg/mL] | Structure (SMILES) | Activity (Enterobacter [1]) [%]
> 256 | > 256 | > 256 | > 256 | > 256 | > 256 | > 256 | CC1(C)S[C@@H]2[C@H](NC(=O)[C@H](N)c3ccc(O)cc3)C(=O)N2[C@H]1C(=O)O [AMOXICILLIN] | –
32 (≈ 66.6 µM) | 8 (≈ 16.6 µM) | 16 (≈ 33.3 µM) | 2 (≈ 4.16 µM) | 2 (≈ 4.16 µM) | 0.25 (≈ 0.52 µM) | 0.25 (≈ 0.52 µM) | CO/N=C(\C(=O)N[C@@H]1C(=O)N2C(C(=O)[O-])=C(C[N+]3(C)CCCC3)CS[C@H]12)c1csc(N)n1 [CEFEPIME] | –
> 256 | 128 (≈ 281 µM) | 128 (≈ 281 µM) | 32 (≈ 70.3 µM) | 32 (≈ 70.3 µM) | 0.12 (≈ 0.263 µM) | 2 (≈ 4.39 µM) | CO/N=C(\C(=O)N[C@@H]1C(=O)N2C(C(=O)O)=C(COC(C)=O)CS[C@H]12)c1csc(N)n1 [CEFOTAXIME] | –
8 (≈ 18.7 µM) | 4 (≈ 9.36 µM) | 4 (≈ 9.36 µM) | 8 (≈ 18.7 µM) | 4 (≈ 9.36 µM) | 4 (≈ 9.36 µM) | 4 (≈ 9.36 µM) | CO[C@@]1(NC(=O)Cc2cccs2)C(=O)N2C(C(=O)O)=C(COC(N)=O)CS[C@@H]21 [CEFOXITIN] | –
> 256 | > 256 | > 256 | > 256 | > 256 | > 256 | > 256 | CC(=O)OCC1=C(C(=O)O)N2C(=O)[C@@H](NC(=O)Cc3cccs3)[C@H]2SC1 [CEPHALOTHIN] | –
0.12 (≈ 0.252 µM) | 0.003 (≈ 0.00631 µM) | 0.06 (≈ 0.126 µM) | 0.06 (≈ 0.126 µM) | 0.003 (≈ 0.00631 µM) | 0.06 (≈ 0.126 µM) | 0.06 (≈ 0.126 µM) | C[C@@H](O)[C@H]1C(=O)N2C(C(=O)O)=C(S[C@@H]3CN[C@H](C(=O)Nc4cccc(C(=O)O)c4)C3)[C@H](C)[C@H]12 [ERTAPENEM] | –
> 256 | 128 (≈ 247 µM) | 128 (≈ 247 µM) | 64 (≈ 124 µM) | 32 (≈ 61.8 µM) | 32 (≈ 61.8 µM) | 32 (≈ 61.8 µM) | CCN1CCN(C(=O)N[C@@H](C(=O)N[C@@H]2C(=O)N3[C@@H]2SC(C)(C)[C@@H]3C(=O)O)c2ccccc2)C(=O)C1=O [PIPERACILLIN] | –
> 256 | > 256 | > 256 | > 256 | > 256 | > 256 | > 256 | CC1(C)S[C@@H]2[C@H](NC(=O)[C@H](C(=O)O)c3ccsc3)C(=O)N2[C@H]1C(=O)O [TICARCILLIN] | –
